Legend:
[1] = Inhibition of P-gp in MDCK-MDR1 cells by calcein-AM assay; format: cell-based, Canis lupus familiaris
In short: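 MDCK-MDR1 cells overexpressing P-gp, grown in high-glucose DMEM with 10% FBS, were seeded at 50 000 cells/well and left overnight to reach confluence. Compound preincubated 30 min at 37 °C, then calcein-AM (2.5 μM final) added for a further 30 min. Cells washed with ice-cold PBS and fluorescence read at ex 485/em 535 nm relative to untreated cells. EC50 fitted from % fluorescence increase versus log dose.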

[2] = Octanol-aqueous phases partition coefficient, log D of the compound at pH 7.4; format: physicochemical; conditions: octanol/aqueous phase
[3] = Lipophilicity, log P of the compound; format: physicochemical; conditions: octanol/water
[4] = tested on: SK-N-SH; assay: Antiproliferative activity against human SK-N-SH cells after 48 hts by MTT assay; format: functional, cell-based
In short: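 SK-N-SH neuroblastoma cells grown in RPMI 1640 with 10% FBS, glutamine, pyruvate and nonessential amino acids at 37 °C, 5% CO2. Seeded at 30 000 cells/well, then exposed next day to drug (0.1 μM-100 μM; solvent controls included). MTT 0.5 mg/mL added for 3 h at 37 °C after 48 h exposure, formazan dissolved in DMSO, absorbance read at 570 and 630 nm. EC50 from nonlinear curve fitting; means of ≥2 experiments.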

[5] = Displacement of [3H]DTG from sigma 2 receptor in Wistar Hannover rat liver membrane in presence of (+)-pentazocine; format: cell membranes
[6] = molecular target: Sigma non-opioid intracellular receptor 1 (Cavia porcellus, UniProt Q60492); assay: Displacement of [3H]-(+)-pentazocine from sigma 1 receptor in Dunkin guinea pig brain membrane without cerebellum; format: cell membranes
Sigma non-opioid intracellular receptor 1, sequence (Q60492 whole entry): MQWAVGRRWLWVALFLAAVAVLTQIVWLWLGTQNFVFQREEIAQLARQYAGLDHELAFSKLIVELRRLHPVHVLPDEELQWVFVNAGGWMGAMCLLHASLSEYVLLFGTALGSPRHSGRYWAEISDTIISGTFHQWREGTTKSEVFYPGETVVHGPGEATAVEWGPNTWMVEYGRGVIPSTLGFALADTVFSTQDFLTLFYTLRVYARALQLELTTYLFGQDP

[7] = tested on: SK-N-SH; assay: Antiproliferative activity against human SK-N-SH cells at 100 uM after 48 hts by MTT assay; format: functional
[8] = molecular target: Sigma non-opioid intracellular receptor 1 (Cavia porcellus) (UniProt Q60492); assay: Displacement of [3H]-(+)-pentazocine from sigma 1 receptor in Dunkin guinea pig brain membrane without cerebellum at 10^-12M; format: cell membranes
Sigma non-opioid intracellular receptor 1 (Cavia porcellus), sequence (Q60492 whole entry): as above
In short: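 σ1 binding with (+)-[3H]-pentazocine on guinea pig brain membranes lacking cerebellum; percent inhibition of specific binding recorded at a single 10-12 M test concentration. Means of ≥3 separate experiments.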

EC50 [1] [µM] | logD [2] | logP [3] | EC50 [4] [µM] | Ki [5] [µM] | Ki [6] [µM] | inhibition [8] [%] | SMILES | inhibition at 100 µM [7] [%]
3 | 3.99 | 5.08 | 9.04 | 0.00068 |  |  | COc1cccc2c1CCCC2CCCN1CCN(C2CCCCC2)CC1 (racemic) | 
3.8 |  |  | 9.37 | 0.00118 |  |  | COc1cccc2c1CCC[C@H]2CCCN1CCN(C2CCCCC2)CC1 | 
1.7 |  |  |  | 0.00471 | 0.00324 |  | COc1cccc2c1CCC[C@@H]2OCCN1CCN(C2CCCCC2)CC1 | 93
2.4 |  |  |  | 0.00903 | 0.0039 |  | COc1cccc2c1CCCC2OCCN1CCN(C2CCCCC2)CC1 (racemic) | 72
9.8 |  |  |  | 0.0144 | 0.0136 |  | COc1cccc2c1CCC[C@H]2NCCN1CCN(C2CCCCC2)CC1 | 31
5.2 |  |  |  | 0.00972 | 0.0125 |  | COc1cccc2c1OCCC2CCCN1CCN(C2CCCCC2)CC1 (racemic) | 100
5.3 |  |  |  | 0.0111 | 0.00217 |  | COc1cccc2c1CCC[C@H]2OCCN1CCN(C2CCCCC2)CC1 | 91
10 | 0.89 | 3.05 |  | 0.00849 | 0.0239 |  | COc1cccc2c1CCCC2NCCN1CCN(C2CCCCC2)CC1 (racemic) | 48
4.4 |  |  | 9.07 | 0.00049 |  |  | COc1cccc2c1CCC[C@@H]2CCCN1CCN(C2CCCCC2)CC1 | 

More lines, now with the values behind:

SMILES | EC50 [1] [µM] | logD [2] | logP [3] | EC50 [4] [µM] | Ki [5] [µM] | Ki [6] [µM] | inhibition [8] [%] | inhibition at 100 µM [7] [%]
COc1cccc2c1CCC[C@@H]2NCCN1CCN(C2CCCCC2)CC1 | 3.2 |  |  |  | 0.00852 | 0.0233 |  | 33
COc1cccc2c1CCC[C@H]2NC(=O)CN1CCN(C2CCCCC2)CC1 | 6.6 |  |  |  | 0.0101 | 0.0204 |  | 100
COc1cccc2c1CCCC2NC(=O)CN1CCN(C2CCCCC2)CC1 (racemic) | 8.8 | 2.38 | 3.69 |  | 0.0133 | 0.0126 |  | 68
COc1cccc2c(NCCN3CCN(C4CCCCC4)CC3)cccc12 | 3.6 | 2.88 | 4.08 | 44 | 0.0185 | 0.00544 |  | 
COc1cccc2c(OCCN3CCN(C4CCCCC4)CC3)cccc12 | 3.4 | 2.88 | 3.94 | 41.6 | 0.0024 |  | 65 | 
COc1cccc2c1CCCC2N(C)CCN1CCN(C2CCCCC2)CC1 (racemic) | 8.8 | 1.83 | 4.83 |  | 0.0153 | 0.00417 |  | 82
COc1cccc2c(NC(=O)CN3CCN(C4CCCCC4)CC3)cccc12 | 9.1 | 2.18 | 3.44 |  | 0.0232 | 0.0426 |  | 75
COc1cccc2c1CCC[C@@H]2NC(=O)CN1CCN(C2CCCCC2)CC1 | 8.1 |  |  |  | 0.00592 | 0.0946 |  | 100
